According to ChEMBL document CHEMBL1155379, “Effect of 3'-end capping of aptamer with various 2',4'-bridged nucleotides: Enzymatic post-modification toward a practical use of polyclonal aptamers” (Bioorg Med Chem Lett, 2010):

Legend:
[1] = Chemical stability in presence of 80% (v/v) human serum assessed as intact compound remaining after 8 hrs by PAGE; format: physicochemical; conditions: read-out: Stability
Procedure, shortened: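 Aptamer incubated in 80% v/v human serum at 37 °C for 8 h; intact full-length aptamer remaining quantified.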

Prothrombin = Prothrombin (Homo sapiens, UniProt P00734); assay: Binding affinity to human thrombin after 30 mins by non-equilibrium capillary electrophoresis
Procedure, shortened: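 Capillary electrophoresis of aptamer–thrombin mixtures: aptamer 1 nM with thrombin 4 nM in 20 mM Tris-HCl (1 mM MgCl2) pH 7.4 sample buffer; running buffer 100 mM sodium borate pH 8.35; separation +12 kV, injection 0.5 psi × 7.8 s. Kd derived from binding saturation curves over varied thrombin concentrations.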

[2] = Chemical stability in presence of snake venom phosphodiesterase 1 assessed as oligonucleotide degradation after 120 mins by PAGE; format: physicochemical; conditions: 2 h

| Compound | remaining at 8 h [1] [%] | Kd (Prothrombin) [nM] | Stability [2] |
| --- | --- | --- | --- |
| C=C1NC(=O)C(C)=CN1[C@H]1C[C@H](OP(=O)(O)OC[C@H]2O[C@@H](n3cnc4c(=O)[nH]c(N)nc43)[C@H](O)[C@@H]2OP(=O)(O)OC[C@H]2O[C@@H](n3cnc4c(N)ncnc43)[C@H](O)[C@@H]2OP(=O)(O)OC[C@H]2O[C@@H](n3ccc(N)nc3=O)[C@H](O)[C@@H]2OP(=O)(O)OC[C@H]2O[C@@H](n3cc(C)c(=O)[nH]c3=O)C[C@@H]2OP(=O)(O)OC[C@@]23CNO[C@@H]([C@H](n4cc(C)c(=O)[nH]c4=O)O2)[C@@H]3O)[C@@H](COP(=O)(O)O[C@H]2[C@@H](O)[C@H](n3cnc4c(=O)[nH]c(N)nc43)O[C@@H]2COP(=O)(O)O[C@H]2[C@@H](O)[C@H](n3cnc4c(=O)[nH]c(N)nc43)O[C@@H]2COP(=O)(O)O[C@H]2[C@@H](O)[C@H](n3cnc4c(=O)[nH]c(N)nc43)O[C@@H]2COP(=O)(O)O[C@H]2[C@@H](O)[C@H](n3cnc4c(=O)[nH]c(N)nc43)O[C@@H]2COP(=O)(O)O[C@H]2C[C@H](n3cc(C)c(=O)[nH]c3=O)O[C@@H]2COP(=O)(O)O[C@H]2C[C@H](n3cc(C)c(=O)[nH]c3=O)O[C@@H]2COP(=O)(O)O[C@H]2[C@@H](O)[C@H](n3cnc4c(=O)[nH]c(N)nc43)O[C@@H]2COP(=O)(O)O[C@H]2[C@@H](O)[C@H](n3cnc4c(=O)[nH]c(N)nc43)O[C@@H]2COP(=O)(O)O[C@H]2[C@@H](O)[C@H](n3cnc4c(N)ncnc43)O[C@@H]2COP(=O)(O)O[C@H]2[C@@H](O)[C@H](n3ccc(N)nc3=O)O[C@@H]2COP(=O)(O)O[C@H]2[C@@H](O)[C@H](n3cnc4c(=O)[nH]c(N)nc43)O[C@@H]2COP(=O)(O)O[C@H]2[C@@H](O)[C@H](n3cnc4c(=O)[nH]c(N)nc43)O[C@@H]2COP(=O)(O)O[C@H]2[C@@H](O)[C@H](n3cnc4c(=O)[nH]c(N)nc43)O[C@@H]2COP(=O)(O)O[C@H]2[C@@H](O)[C@H](n3cnc4c(N)ncnc43)O[C@@H]2COP(=O)(O)O[C@H]2C[C@H](n3cc(C)c(=O)[nH]c3=O)O[C@@H]2COP(=O)(O)O[C@H]2[C@@H](O)[C@H](n3cnc4c(=O)[nH]c(N)nc43)O[C@@H]2COP(=O)(O)O[C@H]2[C@@H](O)[C@H](n3cnc4c(=O)[nH]c(N)nc43)O[C@@H]2COP(=O)(O)O[C@H]2C[C@H](n3cc(C)c(=O)[nH]c3=O)O[C@@H]2COP(=O)(O)O[C@H]2[C@@H](O)[C@H](n3cnc4c(=O)[nH]c(N)nc43)O[C@@H]2COP(=O)(O)O[C@H]2[C@@H](O)[C@H](n3ccc(N)nc3=O)O[C@@H]2COP(=O)(O)O[C@H]2[C@@H](O)[C@H](n3ccc(N)nc3=O)O[C@@H]2COP(=O)(O)O[C@H]2C[C@H](n3cc(C)c(=O)[nH]c3=O)O[C@@H]2COP(=O)(O)O[C@H]2[C@@H](O)[C@H](n3cnc4c(=O)[nH]c(N)nc43)O[C@@H]2COP(=O)(O)O[C@H]2[C@@H](O)[C@H](n3cnc4c(N)ncnc43)O[C@@H]2COc2ccc3c(c2)Oc2cc(O)ccc2C32OC(=O)c3ccccc32)O1 (stereo partly specified) | 20 | 0.21 | Stable |
| C=C1NC(=O)C(C)=CN1[C@H]1C[C@H](OP(=O)(O)OC[C@H]2O[C@@H](n3cnc4c(=O)[nH]c(N)nc43)[C@H](O)[C@@H]2OP(=O)(O)OC[C@H]2O[C@@H](n3cnc4c(N)ncnc43)[C@H](O)[C@@H]2OP(=O)(O)OC[C@H]2O[C@@H](n3ccc(N)nc3=O)[C@H](O)[C@@H]2OP(=O)(O)OC[C@H]2O[C@@H](n3cc(C)c(=O)[nH]c3=O)C[C@@H]2OP(=O)(O)OC[C@]23O[C@@H](n4cc(C)c(=O)[nH]c4=O)[C@H](OCOC2c2ccccc2)[C@@H]3O)[C@@H](COP(=O)(O)O[C@H]2[C@@H](O)[C@H](n3cnc4c(=O)[nH]c(N)nc43)O[C@@H]2COP(=O)(O)O[C@H]2[C@@H](O)[C@H](n3cnc4c(=O)[nH]c(N)nc43)O[C@@H]2COP(=O)(O)O[C@H]2[C@@H](O)[C@H](n3cnc4c(=O)[nH]c(N)nc43)O[C@@H]2COP(=O)(O)O[C@H]2[C@@H](O)[C@H](n3cnc4c(=O)[nH]c(N)nc43)O[C@@H]2COP(=O)(O)O[C@H]2C[C@H](n3cc(C)c(=O)[nH]c3=O)O[C@@H]2COP(=O)(O)O[C@H]2C[C@H](n3cc(C)c(=O)[nH]c3=O)O[C@@H]2COP(=O)(O)O[C@H]2[C@@H](O)[C@H](n3cnc4c(=O)[nH]c(N)nc43)O[C@@H]2COP(=O)(O)O[C@H]2[C@@H](O)[C@H](n3cnc4c(=O)[nH]c(N)nc43)O[C@@H]2COP(=O)(O)O[C@H]2[C@@H](O)[C@H](n3cnc4c(N)ncnc43)O[C@@H]2COP(=O)(O)O[C@H]2[C@@H](O)[C@H](n3ccc(N)nc3=O)O[C@@H]2COP(=O)(O)O[C@H]2[C@@H](O)[C@H](n3cnc4c(=O)[nH]c(N)nc43)O[C@@H]2COP(=O)(O)O[C@H]2[C@@H](O)[C@H](n3cnc4c(=O)[nH]c(N)nc43)O[C@@H]2COP(=O)(O)O[C@H]2[C@@H](O)[C@H](n3cnc4c(=O)[nH]c(N)nc43)O[C@@H]2COP(=O)(O)O[C@H]2[C@@H](O)[C@H](n3cnc4c(N)ncnc43)O[C@@H]2COP(=O)(O)O[C@H]2C[C@H](n3cc(C)c(=O)[nH]c3=O)O[C@@H]2COP(=O)(O)O[C@H]2[C@@H](O)[C@H](n3cnc4c(=O)[nH]c(N)nc43)O[C@@H]2COP(=O)(O)O[C@H]2[C@@H](O)[C@H](n3cnc4c(=O)[nH]c(N)nc43)O[C@@H]2COP(=O)(O)O[C@H]2C[C@H](n3cc(C)c(=O)[nH]c3=O)O[C@@H]2COP(=O)(O)O[C@H]2[C@@H](O)[C@H](n3cnc4c(=O)[nH]c(N)nc43)O[C@@H]2COP(=O)(O)O[C@H]2[C@@H](O)[C@H](n3ccc(N)nc3=O)O[C@@H]2COP(=O)(O)O[C@H]2[C@@H](O)[C@H](n3ccc(N)nc3=O)O[C@@H]2COP(=O)(O)O[C@H]2C[C@H](n3cc(C)c(=O)[nH]c3=O)O[C@@H]2COP(=O)(O)O[C@H]2[C@@H](O)[C@H](n3cnc4c(=O)[nH]c(N)nc43)O[C@@H]2COP(=O)(O)O[C@H]2[C@@H](O)[C@H](n3cnc4c(N)ncnc43)O[C@@H]2COc2ccc3c(c2)Oc2cc(O)ccc2C32OC(=O)c3ccccc32)O1 (stereo partly specified) | 20 | 0.28 | Stable |
